This is an account of results in ChEMBL document CHEMBL3244038, “Synthesis and analgesic activity of human beta-endorphin” (1977).

Experiment [1] has as its system Mus musculus. The experiment in a line: Analgesic activity in icv dosed ICR mouse assessed as 50% inhibition of heat stimulus-induced tail flick response measured for 60 to 90 mins. In kind it is functional. Put shortly: (§1)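 Male ICR mice, 25-30 g. Tail-flick latency to heat with a 10 s cutoff. A twofold increase in latency over the pre-drug control was the quantal criterion. AD50 with 95% confidence limits by Litchfield-Wilcoxon.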

Experiment [2] has as its system Mus musculus. The experiment in a line: Analgesic activity in icv dosed ICR mouse assessed as 50% inhibition of thermal stimulus-induced response measured for 60 to 90 mins by hot-plate test. In kind it is functional. The method in brief: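 Male ICR mice, 25-30 g. Peptide given icv (5 µl). Hot-plate latency with a 60 s cutoff. A twofold increase over the control latency (mean of two pre-drug readings) was the quantal criterion. AD50 with 95% confidence limits by Litchfield-Wilcoxon.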
Background: Hot-plate and tail-flick tests time the reaction to a heat stimulus.

For experiment [3], the system named is Mus musculus. The experiment in a line: Analgesic activity in icv dosed ICR mouse assessed as 50% inhibition of acetic acid-induced writhing response administered 5 mins prior to acetic acid challenge measured for 60 to 90 mins. In kind it is functional. On the technique in general: An intraperitoneal irritant provokes the stretching counted in writhing tests.

The test system of experiment [4] is Mus musculus. Kind of experiment: Analgesic activity iv dosed ICR mouse assessed as 50% inhibition of heat stimulus-induced tail flick response measured for 60 to 90 mins. In kind it is functional. The method in brief:
as §1

Experiment [5] deals with Mus musculus. The experiment in a line: Analgesic activity in icv dosed ICR mouse assessed as inhibition of heat stimulus-induced tail flick response measured for 30 to 60 mins. In kind it is functional, organism-based. The method in brief: (§2)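 Male ICR mice, 25-30 g. Peptide given icv (5 µl) over a dose range of 0.09-0.38 µg/mouse. Tail-flick latency was measured against noxious heat with a 10 s cutoff. Control latency was the mean of two pre-drug readings. Percent analgesia = (T1−T0)/(T2−T0)×100. For line 2, naloxone 1 mg/kg sc was given 10 min after the peptide. Mean ± SEM.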

Experiment [6] relates to Mus musculus. Kind of experiment: Analgesic activity in ICR mouse assessed as inhibition of heat stimulus-induced tail flick response at 0.38 ug, icv administered opiate antagonist naloxone at 10 mins post compound treatment measured for 30 to 60 mins. It counts as functional, organism-based. The method in brief: as §2
The test system of experiment [7] is Mus musculus. The experiment in a line: Analgesic activity in icv dosed ICR mouse assessed as inhibition of thermal stimulus-induced response by hot-plate test in presence of opiate antagonist naloxone. In kind it is functional, organism-based.
In experiment [8] the test system is Mus musculus. The experiment in a line: Analgesic activity in ICR mouse assessed as inhibition of acetic acid-induced writhing response at 0.38 ug, icv administered 5 mins prior to acetic acid challenge measured for 15 mins. It counts as functional, organism-based. Put shortly: (§3)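 Male ICR mice, 25-30 g. Peptide given icv (5 µl) 5 min before i.p. 0.6% acetic acid (0.1 ml/10 g body weight). Writhes counted over 15 min.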

The test system of experiment [9] is Mus musculus. Kind of experiment: Analgesic activity in opiate antagonist naloxone-treated ICR mouse assessed as inhibition of acetic acid-induced writhing response at 0.38 ug, icv administered 5 mins prior to acetic acid challenge measured for 15 mins. It counts as functional, organism-based. Put shortly:
as §3

Experiment [10] relates to Mus musculus. Kind of experiment: Analgesic activity in iv dosed ICR mouse assessed as inhibition of heat stimulus-induced tail flick response measured for 20 to 30 mins. It counts as functional, organism-based. The method in brief:
(§4)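 Male ICR mice, 25-30 g. Peptide given iv via the tail vein at 9.4, 18.8 or 28.2 mg/kg. Tail-flick latency to heat with a 10 s cutoff. Percent analgesia calculated against the pre-drug control latency. For line 10, naloxone hydrochloride 1 mg/kg sc was given 5 min before 20.1 mg/kg peptide. Mean ± SEM.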

The subject of experiment [11] is Mus musculus. The experiment in a line: Analgesic activity in opiate antagonist naloxone hydrochloride-treated ICR mouse assessed as inhibition of heat stimulus-induced tail flick response at 20.1 mg/kg, iv measured for 20 to 30 mins. In kind it is functional, organism-based. More on the design: dose 20.1 mg/kg. The method in brief:
as §4

Experiment [12] deals with Mus musculus. The experiment in a line: Potency index, ratio of morphine AD50 to compound AD50 for analgesic activity in icv dosed ICR mouse assessed as inhibition of heat stimulus-induced tail flick response. In kind it is functional.
The species named for experiment [13] is Mus musculus. Kind of experiment: Potency index, ratio of morphine AD50 to compound AD50 for analgesic activity in ICR mouse assessed as inhibition of thermal stimulus-induced response by hot-plate test. In kind it is functional.
The subject of experiment [14] is Mus musculus. Kind of experiment: Potency index, ratio of morphine AD50 to compound AD50 for analgesic activity in icv dosed ICR mouse assessed as inhibition of acetic acid-induced writhing response. In kind it is functional.
For experiment [15], the system named is Mus musculus. The experiment in a line: Potency index, ratio of morphine AD50 to compound AD50 for analgesic activity in iv dosed ICR mouse assessed as inhibition of heat stimulus-induced tail flick response. In kind it is functional.
The test system of experiment [16] is Mus musculus. Kind of experiment: Analgesic activity in icv dosed ICR mouse assessed as inhibition of thermal stimulus-induced response by hot-plate test. In kind it is functional, organism-based. The method in brief: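 Male ICR mice, 25-30 g. Peptide given icv (5 µl). Hot-plate latency with a 60 s cutoff. Control latency was the mean of two pre-drug readings, with test latencies at various times after injection. Percent analgesia = (T1−T0)/(T2−T0)×100.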

Activity calls are given as the source filed them.

With `CN1CC[C@]23c4c5ccc(O)c4O[C@H]2[C@@H](O)C=C[C@H]3[C@H]1C5` [MORPHINE], the AD50 in the experiment with Mus musculus [1] was determined as 0.026 nmol; in the experiment with Mus musculus [2], 0.031 nmol; in the experiment with Mus musculus [3], 0.026 nmol; in the experiment on Mus musculus [4], 3.32 µmol/kg.

For the compound `CC[C@H](C)[C@H](NC(=O)[C@H](C)NC(=O)[C@H](CC(N)=O)NC(=O)[C@H](CCCCN)NC(=O)[C@H](Cc1ccccc1)NC(=O)[C@H](CC(C)C)NC(=O)[C@@H](NC(=O)[C@@H](NC(=O)[C@H](CC(C)C)NC(=O)[C@@H]1CCCN1C(=O)[C@@H](NC(=O)[C@H](CCC(N)=O)NC(=O)[C@H](CO)NC(=O)[C@H](CCCCN)NC(=O)[C@H](CCC(=O)O)NC(=O)[C@H](CO)NC(=O)[C@@H](NC(=O)[C@H](CCSC)NC(=O)[C@H](Cc1ccccc1)NC(=O)CNC(=O)CNC(=O)[C@@H](N)Cc1ccc(O)cc1)[C@@H](C)O)[C@@H](C)O)C(C)C)[C@@H](C)O)C(=O)N[C@H](C(=O)N[C@@H](CCCCN)C(=O)N[C@@H](CC(N)=O)C(=O)N[C@@H](C)C(=O)N[C@@H](Cc1ccc(O)cc1)C(=O)N[C@@H](CCCCN)C(=O)N[C@@H](CCCCN)C(=O)NCC(=O)N[C@@H](CCC(=O)O)C(=O)O)[C@@H](C)CC`, the inhibition result in the experiment with Mus musculus [5] and in the experiment with Mus musculus [10] was “Dose-dependent effect” in each case. The inhibition result in the experiment on Mus musculus [6], in the experiment with Mus musculus [7], in the experiment on Mus musculus [9] and in the experiment with Mus musculus [11] was “inactive” in each case. The inhibition result in the experiment on Mus musculus [8] and with Mus musculus [16] was “Active” throughout. Moreover, the Ratio is 48.4 in the experiment on Mus musculus [12], 32.8 in the experiment listed under Mus musculus [13], 17.3 in the experiment on Mus musculus [14] and 3.4 in the experiment on Mus musculus [15].

As for H-YGGFMTSEKSQTPLVTLFKNAIIKNAHKKGQ-OH, the Ratio with Mus musculus [12] was 33; in the experiment filed under Mus musculus [13], 17.5; in the experiment on Mus musculus [14], 19.5; in the experiment on Mus musculus [15] it was 3.5.
